Laboratory results: PubChem BioAssay AID1040 (The Scripps Research Institute Molecular Screening Center, 2008)
Hit rate of the full screen: of about 200,000 compounds, about 2,000 (1%) were called active. Many of the other results were omitted from the sample, so actives are more common in it than they were. Values without a mark were called inactive.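 Rule for the calls: active = inhibition above the campaign mean inhibition of all tested compounds plus 3 SD (cut at about 20% in these data); inactive = the rest.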

Each molecule was assayed against Neuropeptide Y receptor type 1 (Homo sapiens) (UniProt P25929) (assay: NPY-Y1 receptor antagonists, primary screen, cell-based (AID 1040;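 note: 0% = DMSO wells given NPY plus isoproterenol and 100% = isoproterenol alone without NPY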)). Settings: HEK293-CNG Y1 cells, membrane potential fluorescence; at 3.6 µM; stronger effect = higher value; NPY at EC95, then isoproterenol.
Neuropeptide Y receptor type 1 (Homo sapiens), sequence (P25929 whole entry, looked up): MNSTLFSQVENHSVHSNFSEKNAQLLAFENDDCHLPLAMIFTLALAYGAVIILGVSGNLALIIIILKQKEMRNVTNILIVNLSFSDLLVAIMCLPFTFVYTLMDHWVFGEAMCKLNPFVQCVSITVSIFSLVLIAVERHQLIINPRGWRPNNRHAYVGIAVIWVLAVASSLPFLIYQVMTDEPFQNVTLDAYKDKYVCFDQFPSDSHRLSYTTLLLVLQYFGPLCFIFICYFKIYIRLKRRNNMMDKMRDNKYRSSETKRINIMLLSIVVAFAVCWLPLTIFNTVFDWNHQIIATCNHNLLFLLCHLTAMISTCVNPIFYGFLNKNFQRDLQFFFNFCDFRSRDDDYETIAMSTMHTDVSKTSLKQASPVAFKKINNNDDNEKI
Procedure, shortened: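 Material: HEK293 cells with Y1 receptor plus CNG channel; times: compound incubation 1 h at room temperature, readout 45 min post-stimulation; signal: fluorescence, membrane potential probe; read-out basis: fluorescence ratio normalized to % inhibition between controls; benchmarks: full-block control isoproterenol-only wells, zero-block control NPY plus isoproterenol wells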

SMILES	inhibition
COc1ccc(NC(=O)CSc2nc(N)c(-c3ccccc3)c(=O)[nH]2)cc1	7.14%
O=C(CN1C(=O)/C(=C\c2ccc(C(F)(F)F)cc2)Sc2ccccc21)NCc1ccco1	10.7%
COc1ccc(-n2cnc3cc(NCc4ccco4)ccc32)cc1	-4.2%
C/C(=C\c1ccccc1)C1NC(=O)c2c(sc3c2CCCC3)N1 (stereo not drawn)	-4.04%
C/C=C/c1ccc(OCC(O)CN2CCCCCCC2)c(OC)c1 (stereo not drawn)	16.4%
CCOC(=O)N1CCN(C(=S)Nc2ccc(C)cc2C)CC1	3.77%
N#Cc1ccc(N2Cc3ccccc3/C2=N/C(=O)Nc2ccc(Cl)cc2)cc1	-0.16%
Cc1ccc(C(=O)N/C(=C/c2cccs2)C(=O)N2CCCCC2)cc1	0.27%
CC(Nc1nc(N2CCCC2)nc2ccccc12)c1ccccc1 (stereo not drawn)	32.6% (active)
CCCC(=O)Nc1nc2ccc(NC(=O)c3cccnc3)cc2s1	2.46%
CC1CCN(S(=O)(=O)c2ccc3ncn(CC(=O)N(C)C4CCCCC4)c(=O)c3c2)CC1	4.79%
CCN(CCCNC(=O)CSc1cc(=O)n(C)c2cc(Cl)ccc12)Cc1ccccc1	1.58%
CS(=O)(=O)N1CCCC(C(=O)N2CCOCC2)C1 (stereo not drawn)	94.5% (active)
CC(Oc1ccccc1F)C(=O)NN (stereo not drawn)	2.86%
O=c1oc2c(CN3CCCCC3)c(O)ccc2c2c1CCCCC2	6.84%
O=C(CN1CCCCC1)Nc1ccccc1Cl	-2.44%
COc1cccc(OC)c1C(=O)NC(=S)Nc1ccc(N2CCOCC2)c(Cl)c1	9.33%
CCCCCCC(=O)Nc1nc(C)c(-c2csc(Nc3cc(Cl)ccc3OC)n2)s1	11.2%
NC(N)=N/N=C/c1ccc(Cl)c([N+](=O)[O-])c1	3.89%
O=C(Nc1ccc2ccccc2c1)/C(=C/c1cccc(Br)c1)NC(=O)c1ccco1	7.08%
CN(C)CCNC(=O)Cc1ccc([N+](=O)[O-])cc1	-2.56%
CCN(CC)S(=O)(=O)c1ccc(Cl)c(NC(=O)c2ccncc2)c1	1.54%
CC1(C)C2CC=C(/C=N/NC(=O)C3CC3)C1C2 (stereo not drawn)	4.14%
COCCCNC(=S)N(Cc1ccccc1)Cc1ccc(F)cc1	2.32%
O=C(NCc1ccccn1)c1cc(-c2ccccc2Cl)on1	9.55%

SMILES	inhibition
Cc1nc(-c2ccccc2)sc1C(=O)/C=C/N(C)C	6.13%
Cc1nn(Cc2ccccc2)c(C)c1C(=O)NCCN1C(=O)S/C(=C\c2ccc(F)cc2)C1=O	-0.53%
CCC/C=C(\CCC)C(NC(=O)Cc1ccccc1)c1ccc(C(=O)OC)cc1 (stereo not drawn)	26.8% (active)
O=C(O)CSc1nccn1-c1cccc(Cl)c1	7.38%
O=C(Nc1cccc(Cl)c1)Nc1ccccc1NS(=O)(=O)c1cccs1	-7.2%
Cc1cc(C)c2[nH]c(=O)c(CN(Cc3ccccc3)C(=S)NCCCN(C)C)cc2c1	25.1% (active)
Cc1ccc(N2C(=O)C3N=NN(CC(=O)N4N=C(c5cccc6ccccc56)CC4c4ccccc4)C3C2=O)cc1 (stereo not drawn)	20.5% (active)
Cc1noc(C)c1C(=O)N(CC(=O)NC1CCCC1)Cc1ccccc1F	1.99%
CCOC(=O)CSc1nc2c(c(=O)n(C)c(=O)n2C)n1Cc1ccccc1F	1.86%
O=C(NC(c1ccccc1)c1ccccc1)N1CCN(CCO)CC1	3.34%
O=C(O)CSc1nccc2ccccc12	21.7% (active)
Cc1ccc(C(=O)NCC(=O)O)s1	-2.04%
COc1ccc(CN(CC(=O)NC2CCCC2)C(=O)CCC(=O)Nc2cc(C)on2)cc1	1.61%
O=C(C1CCCN1S(=O)(=O)c1ccc(Br)cc1)N1CCOCC1 (stereo not drawn)	-0.15%
Cc1cccc(OCC(=O)Nc2ccccc2F)c1	5.47%
OCCC1CN(Cc2cnc(-c3ccccc3)s2)CCN1CCc1ccccc1 (stereo not drawn)	-0.62%
CCC(=O)Nc1ccc(S(=O)(=O)NCC2CCCO2)cc1 (stereo not drawn)	-5.94%
Cc1nn(CC(=O)Nc2ccc(C#N)cc2)c(C)c1[N+](=O)[O-]	-0.39%
CC(=O)Nc1ccc(NC(=O)C(C)OC(=O)c2ccccc2C(=O)c2ccc(Cl)c([N+](=O)[O-])c2)cc1 (stereo not drawn)	0.15%
COc1ccc(C2CC(=O)Nc3sc(=N)c4c(N)c(C#N)c(N)nc4c32)cc1OC (stereo not drawn)	60.1% (active)
Cc1cnc(C(=O)OCC(=O)NCCCc2ccccc2)cn1	2.73%
O=C1c2ccccc2C(=O)N1c1ccccc1S(=O)C(F)(F)F (stereo not drawn)	21.4% (active)
CCOc1ccc(S(=O)(=O)NCCSc2ccccc2)cc1	28.4% (active)
C/C(=N\Nc1ncc(Cl)cc1Cl)c1cccs1	4.59%
COc1ccc(C(c2nnnn2C2CCCCC2)N2CCN(c3ccccc3F)CC2)cc1 (stereo not drawn)	23.3% (active)

SMILES	inhibition
O=C(CSc1nc2ccc(Nc3nc(N4CCOCC4)nc(N4CCOCC4)n3)cc2s1)NCc1ccco1	2.78%
O=S(=O)(Nc1ccc2cn[nH]c2c1)c1ccccc1	-1.06%
COCCn1c(-c2ccc(OC)c(OC)c2)nc2ccccc21	1.65%
CSc1ccc(S(=O)(=O)NC2CCCCC2)cc1	-0.27%
COc1ccccc1CNC(=O)C1CCN(c2nc3ccccc3o2)CC1	-3.62%
CCCCn1nc(C(=O)N2CCc3ccccc32)c2ccccc2c1=O	28.5% (active)
Cc1ccc2nc(-c3ccc(NC(=O)CN(C)S(=O)(=O)c4ccccc4)cc3)sc2c1	-3.73%
O=C(OCc1cc(Cl)ccc1OC(F)F)c1cccnc1	-0.25%
Cc1cc(N2CCN(C)CC2)nc2ccc(NC(=S)N3CCOCC3)cc12	6.76%
CCOC(=O)c1[nH]c2c(c1C)C(=O)CC(c1ccc(N(C)C)cc1)C2 (stereo not drawn)	6.58%
COc1cc(SC)ccc1C(=O)Nc1cc(C)ccn1	4.33%
COc1ccc2c(c1)C(C)=CC(C)(C)N2C(=O)CNCc1ccc2c(c1)OCO2	27.3% (active)
COC(=O)C1=C(Nc2ccc(OC)cc2)C=C(C)C(C(=O)OC)C1c1ccc(C)cc1 (stereo not drawn)	14.2%
O=C(c1cc(-c2cccc(O)c2)on1)N1CCc2ccccc2C1	2.12%
Cc1ccc(NC(=O)C(=O)NCC2CCN(C(=O)c3cccc([N+](=O)[O-])c3)CC2)cc1	-1.84%
Cc1coc(C)c1C(=O)CC1(O)C(=O)N(C)c2ccc(Cl)cc21 (stereo not drawn)	1.88%
Cc1ccc(S(=O)(=O)NCCSc2ccccc2)cc1[N+](=O)[O-]	20.1%
O=C(Cc1cccs1)N(CC1CCCO1)C1(C(=O)NC2CCCCC2)CCCCC1 (stereo not drawn)	50.3% (active)
N#C/C(=C\c1ccc(-c2cccc([N+](=O)[O-])c2)o1)C(=O)NCCN1CCOCC1	0.61%
O=C1NC(=Nc2ccc(Cl)cc2)SC1Cc1cccc(Cl)c1Cl (stereo not drawn)	-1.29%
Cc1ccc(S(=O)(=O)CC(=O)Nc2c(C)n(C)n(-c3ccccc3)c2=O)cc1	1%
Cc1ccc(-c2cc(C(=O)N3CCc4ccccc4C3)no2)cc1	28.6% (active)
CCc1cccc(NC(=O)CCNS(=O)(=O)c2cccc3nonc23)c1	0.89%
